Results from ChEMBL document CHEMBL1154500, “Mechanism-based inhibitors of MenE, an acyl-CoA synthetase involved in bacterial menaquinone biosynthesis” (Bioorg Med Chem Lett, 2008).
Active and inactive are the calls of the source. The rule behind the calls is not given here.

Legend:
[1] = Inhibition of Escherichia coli Histidine6-tagged 20 nM MenE expressed in Escherichia coli BL21 cells coexpressing Mycobacterium tuberculosis Histidine6-tagged 7.2 uM MenB assessed as formation of DHNA-CoA by coupled assay
In short: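 Coupled MenE–MenB assay. E. coli MenE and M. tuberculosis MenB each carried an N-terminal His6 tag, were expressed separately in E. coli BL21, and were affinity-purified. Reactions contained MenB (7.2 μM), ATP, CoA and OSB (each 240 μM), and inhibitor (0–200 μM), and were started by adding MenE (20 nM final). DHNA-CoA formation was followed at 392 nm to derive IC50.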

[2] = tested on: Mycolicibacterium smegmatis; experiment: Growth inhibition of Mycobacterium smegmatis upto 300 uM; assay type: functional, organism-based
[3] = Inhibition of Escherichia coli Histidine6-tagged 5 uM MenE expressed in Escherichia coli BL21 cells coexpressing Mycobacterium tuberculosis Histidine6-tagged 100 nM MenB assessed as formation of DHNA-CoA by coupled assay
In short: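 Counter-assay in the coupled format using separately purified His6-tagged E. coli MenE and M. tuberculosis MenB. MenB was limiting (100 nM) and MenE in excess (5 μM), to test for direct MenB inhibition. The read-out was DHNA-CoA formation.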

## COC(=O)c1ccccc1C(=O)CC/C=C/S(=O)(=O)NC[C@H]1O[C@@H](n2cnc3c(N)ncnc32)[C@H](O)[C@@H]1O
[1]
  IC50: 5.7 µM
[2]
  inhibition: inactive
[3]
  inhibition: inactive

## COC(=O)c1ccccc1C(=O)CCC(=O)NS(=O)(=O)OC[C@H]1O[C@@H](n2cnc3c(N)ncnc32)[C@H](O)[C@@H]1O
[1]
  IC50: 38 µM
[2]
  inhibition: inactive
[3]
  inhibition: inactive

## C=C(CCC(=O)NS(=O)(=O)OC[C@H]1O[C@@H](n2cnc3c(N)ncnc32)[C@H](O)[C@@H]1O)c1ccccc1C(=O)OC
[1]
  IC50: > 200 µM
[2]
  inhibition: inactive
[3]
  inhibition: inactive

## C=C(CCC(=O)NS(=O)(=O)NC[C@H]1O[C@@H](n2cnc3c(N)ncnc32)[C@H](O)[C@@H]1O)c1ccccc1C(=O)OC
[1]
  IC50: > 200 µM
[2]
  inhibition: inactive
[3]
  inhibition: inactive

## C=C(CC/C=C/S(=O)(=O)NC[C@H]1O[C@@H](n2cnc3c(N)ncnc32)[C@H](O)[C@@H]1O)c1ccccc1C(=O)OC
[1]
  IC50: > 200 µM
[2]
  inhibition: inactive
[3]
  inhibition: inactive

## COC(=O)c1ccccc1C(=O)CCC(=O)NS(=O)(=O)NC[C@H]1O[C@@H](n2cnc3c(N)ncnc32)[C@H](O)[C@@H]1O
[1]
  IC50: 34.1 µM
[2]
  inhibition: inactive
[3]
  inhibition: inactive
